From publication PMC12597218 (Chemmedchem, 2025)
≈ marks a conversion by molar mass, not a printed value. Blank lines part the entries; values can stand above or below the compound they belong to.

Experiments:
[1] = test system: Nrf2 (ARE stimulation) in HEK293‐ARE‐Luc reporter cell line; test: Intracellular Nrf2 activation assay; type: cell-based; details: 24 h; for Intracellular Nrf2 activating effect at lower concentration (dose‐dependency): 5 μM; for Nrf2 activity, fold change in luminescence intensity compared with the control group: test sample 10 μM, n = 3
In short: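 HEK293‐ARE‐Luc (NRF2/ARE luciferase stable line) cells (2.0 × 10⁴/well) were grown 24 h, then given test compound in DMSO (1, 2.5, 5 or 10 μM) for 24 h. One‐step luciferase reagent was added for 15 min at room temperature and luminescence read. Activation is expressed as the luminescence ratio to vehicle control, n = 3. tBHQ served as reference.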

HEK293‐ARE‐Luc cells = test: Cytotoxicity; type: cell-based; details: concentrations up to 50 μM
In short: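 HEK293‐ARE‐Luc cells (5.0 × 10⁴/well; DMEM, 10% FBS, 37 °C, 5% CO₂) were grown 24 h, then exposed to test compound added in DMSO for 24 h. CCK‐8 (WST‐8) reagent was added for 4 h and absorbance read at 420 nm. Cell viability was calculated, n = 3.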

[2] = target: Keap1‐DC domain and the ETGE‐motif fragment peptide of Nrf2 (Homo sapiens, UniProt Q14145); test: Fluorescence polarization; type: binding
Keap1‐DC domain and the ETGE‐motif fragment peptide of Nrf2, sequence (Q14145 2-624 limits assumed): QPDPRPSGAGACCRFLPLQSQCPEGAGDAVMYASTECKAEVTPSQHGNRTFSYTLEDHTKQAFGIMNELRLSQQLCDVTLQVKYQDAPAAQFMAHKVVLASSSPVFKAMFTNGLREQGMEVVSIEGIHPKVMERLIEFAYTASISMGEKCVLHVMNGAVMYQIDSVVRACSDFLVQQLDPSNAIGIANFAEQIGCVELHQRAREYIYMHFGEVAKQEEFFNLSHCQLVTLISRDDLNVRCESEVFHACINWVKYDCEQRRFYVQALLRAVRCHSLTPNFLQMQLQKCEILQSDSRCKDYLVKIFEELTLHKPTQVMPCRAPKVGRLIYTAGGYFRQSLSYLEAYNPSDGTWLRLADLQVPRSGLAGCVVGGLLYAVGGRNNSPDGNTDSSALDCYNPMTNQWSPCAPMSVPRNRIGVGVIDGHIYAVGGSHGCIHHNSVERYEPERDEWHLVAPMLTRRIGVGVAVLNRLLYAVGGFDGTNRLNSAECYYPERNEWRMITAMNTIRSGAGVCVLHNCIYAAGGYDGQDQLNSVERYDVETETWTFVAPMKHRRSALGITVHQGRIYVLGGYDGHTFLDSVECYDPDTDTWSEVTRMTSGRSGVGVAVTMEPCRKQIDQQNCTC
In short: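 Fluorescence polarization read-out, using a commercial Keap1–Nrf2 inhibitor screening kit run according to the manufacturer's protocol with slight modifications.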

Solubility in PBS = type: physicochemical; details: 37 °C, pH 7.4, aqueous buffer, kinetic from dmso stock
In short: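 A 10 mM DMSO stock of test compound was diluted into PBS and rotated at 1,000 rpm, 37 °C, for 4 h. The solution was filtered through a 0.45 μm PVDF membrane by centrifugation. […] Two technical replicates.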

[3] = Parallel artificial membrane permeability assay; type: in vitro ADME; details: PAMPA
[4] = Metabolic stability in human liver microsomes; type: in vitro ADME; details: pH 7.4
In short: (§1)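 Test compound (1 μM) with human or mouse liver microsomes (0.2 mg mL⁻¹), 1 mM EDTA and 0.1 M phosphate (pH 7.4) was preincubated 5 min. Reaction was started with 1 mM NADPH (final) and run 30 min at 37 °C. Samples were quenched in acetonitrile with methyltestosterone internal standard, and parent loss versus time zero was measured by LC–MS/MS. CLint was scaled using 48.8/45.4 mg protein per g liver and 25.7/87.5 g liver per kg (human/mouse). Two technical replicates.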

[5] = Metabolic stability in mouse liver microsomes; type: in vitro ADME; details: pH 7.4
In short: as §1

Protein binding ratio = type: in vitro ADME; details: bovine, 10% FBS (fetal bovine serum), pH 7.4
In short: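 Test compound (1 μM) in 10% FBS (150 μL) was dialysed against 150 μL of 0.1 M phosphate buffer (pH 7.4) across a 12–14 kDa MWCO membrane, 37 °C, 6 h, 80 rpm. Buffer and serum samples were matrix‐matched, precipitated with acetonitrile/IS, and analysed by LC‐MS/MS. fu = C_buffer/C_plasma. Two technical replicates.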

HO‐1 and NQO1 mRNA = test: Nrf2 target gene mRNA expression in RAW264.7 cells; type: cell-based, Murine; details: 8 h
In short: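 RAW264.7 murine macrophage‐like cells (DMEM, 10% FBS, 37 °C, 5% CO₂) were treated with test compound for 8 h. HO‐1 and NQO1 mRNA were then measured by quantitative real‐time RT‐PCR with gene‐specific primers, with GAPDH primers also listed. Experiments were independent, at least three times. Mean ± SD.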

[6] = test system: LPS‐stimulated RAW264.7 cells; test: Anti‐inflammatory effect in LPS‐stimulated RAW264.7 cells; type: cell-based, Murine; details: RAW264.7, pretreated 8 h
In short: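 For NO, RAW264.7 cells (5 × 10⁵ cells/500 μL; DMEM, 10% FBS, 37 °C, 5% CO₂) were treated with test compound, given LPS (1 μg mL⁻¹) after 8 h, and incubated 16 h at 37 °C. Supernatant was mixed with Griess reagent and absorbance read at 540 nm. NO was quantified against a NaNO₂ standard. Mean ± SD.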

[7] = LPS 1 μg mL^−1, ELISA and RT‐PCR

IC50 [2]: 1.07 ± 0.04 µM
solubility at 4 h (Solubility in PBS): 2.65 µM (≈ 1.69 µg/mL)
Papp at 4 h [3]: 3.06 ×10⁻⁶ cm/s
CLint scaled at 1 μM [4]: 546 mL/min/kg
CLint scaled at 1 μM [5]: 2290 mL/min/kg
fraction unbound at 6 h, 1 μM (Protein binding ratio): < 0.0342
Structure (SMILES): CCOc1ccc(S(=O)(=O)Nc2cc(CC(=O)N3CCCC3)c(NS(=O)(=O)c3ccc(OCC)cc3)c3ccccc23)cc1 [Compound 5i, N,N′‐(2‐(2‐Oxo‐2‐(pyrrolidin‐1‐yl)ethyl)naphthalene‐1,4‐diyl)bis(4‐ethoxybenzenesulfonamide)]
Intracellular Nrf2 activating effect at lower concentration (dose‐dependency) [1]: notable activity
Cytotoxicity (WST‐8 assay) (HEK293‐ARE‐Luc cells): did not exhibit cytotoxicity
NQO1 mRNA expression, increase (HO‐1 and NQO1 mRNA; 12.5 µM and higher concentrations): approximately 50 fold
HO‐1 mRNA expression (HO‐1 and NQO1 mRNA; 12.5 μM): significantly upregulated
HO‐1 mRNA expression at higher concentrations (HO‐1 and NQO1 mRNA; concentrations above 12.5 μM): downregulated the gene relative to the peak expression
CCL2 expression [6, 7]: dose‐dependent reduction
TNF‐α expression [6, 7]: dose‐dependent reduction
Nitric oxide (NO) level ([6]; LPS 1 μg mL^−1, Griess reagent): dose‐dependent reduction
iNOS expression ([6]; LPS 1 μg mL^−1, RT‐PCR): dose‐dependent reduction

Papp at 4 h [3]: 23.1 ×10⁻⁶ cm/s
Structure (SMILES): Cc1cc(=O)n(-c2ccccc2)n1C [antipyrine]

IC50 [2]: 2.43 ± 0.17 µM
Structure (SMILES): CCOc1ccc(S(=O)(=O)Nc2cc(CC(=O)N3CCCCC3)c(NS(=O)(=O)c3ccc(OCC)cc3)c3ccccc23)cc1 [Compound 5j, N,N′‐(2‐(2‐Oxo‐2‐(piperidin‐1‐yl)ethyl)naphthalene‐1,4‐diyl)bis(4‐ethoxybenzenesulfonamide)]
Intracellular Nrf2 activating effect at lower concentration (dose‐dependency) [1]: notable activity
Nrf2 activity, fold change in luminescence intensity compared with the control group [1]: notable Nrf2 activation effects

Structure (SMILES): CCOc1ccc(S(=O)(=O)Nc2cc(CC(=O)Nc3ccccc3)c(NS(=O)(=O)c3ccc(OCC)cc3)c3ccccc23)cc1 [Compound 5h, 2‐(1,4‐Bis((4‐ethoxyphenyl)sulfonamido)naphthalen‐2‐yl)‐N‐phenylacetamide]
Nrf2 activity, fold change in luminescence intensity compared with the control group [1]: no effect on Nrf2 activity

Structure (SMILES): CC(C)(C)c1cc(O)ccc1O [tBHQ, tert‐butylhydroquinone, reference compound]
Nrf2 activity, fold change in luminescence intensity compared with the control group [1]: approximately tenfold

Papp at 4 h [3]: 1.85 ×10⁻⁶ cm/s
Structure (SMILES): COCCc1ccc(OCC(O)CNC(C)C)cc1 (stereo not shown) [metoprolol]
